# Test results taken from ChEMBL document CHEMBL1132256, “Structure-activity relationships for substituted bis(acridine-4-carboxamides): a new class of anticancer agents” (J Med Chem, 1999).
# Tested on: Jurkat
# Test: Ratio of inhibitory activity against doxorubicin resistant jurkat cells to inhibitory activity against wild type human jurkat cells
# Type: functional
# Settings: not given
# Summary of the method: (§1)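 Wild-type Jurkat (JLC) and its amsacrine-resistant (JLA) or doxorubicin-resistant (JLD) sublines each seeded at 3.75 × 10^3 cells/well, 4 days with drug, sulforhodamine read-out. IC50 (nM) for 50% of control cell number; ratio = resistant-line IC50 divided by JLC IC50. Duplicate assays, CV ca. 25%.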
row,Compound,Ratio
1,Cc1cc(C)c2nc3c(C(=O)NCCCN(C)CCCNC(=O)c4cccc5cc6cc(C)cc(C)c6nc45)cccc3cc2c1,0.8
2,CN(CCCNC(=O)c1cc(Cl)cc2cc3ccccc3nc12)CCCNC(=O)c1cc(Cl)cc2cc3ccccc3nc12,0.9
3,CN(CCCNC(=O)c1cccc2cc3cc(Br)ccc3nc12)CCCNC(=O)c1cccc2cc3cc(Br)ccc3nc12,0.9
4,CN(CCCNC(=O)c1cccc2cc3ccc(Br)cc3nc12)CCCNC(=O)c1cccc2cc3ccc(Br)cc3nc12,0.9
5,CN(CCCNC(=O)c1cccc2cc3ccc(C(F)(F)F)cc3nc12)CCCNC(=O)c1cccc2cc3ccc(C(F)(F)F)cc3nc12,1.1
6,CC(C)c1cccc2cc3cccc(C(=O)NCCCN(C)CCCNC(=O)c4cccc5cc6cccc(C(C)C)c6nc45)c3nc12,1.1
7,CN(CCCNC(=O)c1cccc2cc3cc(C(C)(C)C)ccc3nc12)CCCNC(=O)c1cccc2cc3cc(C(C)(C)C)ccc3nc12,1.1
8,CN(CCCNC(=O)c1cccc2cc3ccc(N(C)C)cc3nc12)CCCNC(=O)c1cccc2cc3ccc(N(C)C)cc3nc12,0.6
9,CN(CCCNC(=O)c1cccc2cc3cc(-c4ccccc4)ccc3nc12)CCCNC(=O)c1cccc2cc3cc(-c4ccccc4)ccc3nc12,1.1
10,COc1ccc2nc3c(C(=O)NCCCN(C)CCCNC(=O)c4cccc5cc6cc(OC)ccc6nc45)cccc3cc2c1,1.1
11,CN(CCCNC(=O)c1cccc2cc3cccc(N(C)C)c3nc12)CCCNC(=O)c1cccc2cc3cccc(N(C)C)c3nc12,0.9
12,Cc1ccc(C(=O)NCCCN(C)CCCNC(=O)c2ccc(C)c3cc4cccc(C)c4nc23)c2nc3c(C)cccc3cc12,0.7
13,CN(CCCNC(=O)c1ccc(Cl)c2cc3ccccc3nc12)CCCNC(=O)c1ccc(Cl)c2cc3ccccc3nc12,1
14,Cc1ccc(Cl)c2cc3cccc(C(=O)NCCCN(C)CCCNC(=O)c4cccc5cc6c(Cl)ccc(C)c6nc45)c3nc12,0.7
15,COc1cc(NS(C)(=O)=O)ccc1Nc1c2ccccc2nc2ccccc12 [AMSACRINE],74
16,COc1cccc2c1C(=O)c1c(O)c3c(c(O)c1C2=O)C[C@@](O)(C(=O)CO)C[C@@H]3O[C@H]1C[C@H](N)[C@H](O)[C@H](C)O1 [DOXORUBICIN],13

# Tested on: Lewis lung carcinoma cell line
# Test: Inhibitory activity of tested against Murine Lewis lung carcinoma
# Type: functional, cell-based
# Settings: Mus musculus
# Summary of the method: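 Lewis lung carcinoma (LLTC) cells at 10^3 cells/well, 4-day continuous drug exposure, growth read by sulforhodamine assay. IC50 (nM) = concentration giving 50% of control cell number. Duplicate independent assays, CV ca. 25%.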
row,Compound,IC50 [µM]
1,CN(CCCNC(=O)c1cccc2cc3cc(Br)ccc3nc12)CCCNC(=O)c1cccc2cc3cc(Br)ccc3nc12,0.035
2,CN(CCCNC(=O)c1cccc2cc3ccc(C(F)(F)F)cc3nc12)CCCNC(=O)c1cccc2cc3ccc(C(F)(F)F)cc3nc12,0.16
3,CC(C)c1cccc2cc3cccc(C(=O)NCCCN(C)CCCNC(=O)c4cccc5cc6cccc(C(C)C)c6nc45)c3nc12,1.05
4,CN(CCCNC(=O)c1cccc2cc3cc(C(C)(C)C)ccc3nc12)CCCNC(=O)c1cccc2cc3cc(C(C)(C)C)ccc3nc12,1.4
5,CN(CCCNC(=O)c1cccc2cc3ccc(N(C)C)cc3nc12)CCCNC(=O)c1cccc2cc3ccc(N(C)C)cc3nc12,0.32
6,CN(CCCNC(=O)c1cccc2cc3cc(-c4ccccc4)ccc3nc12)CCCNC(=O)c1cccc2cc3cc(-c4ccccc4)ccc3nc12,0.61
7,CN(CCCNC(=O)c1cccc2cc3cccc(N(C)C)c3nc12)CCCNC(=O)c1cccc2cc3cccc(N(C)C)c3nc12,0.67
8,CN(CCCNC(=O)c1ccc(Cl)c2cc3ccccc3nc12)CCCNC(=O)c1ccc(Cl)c2cc3ccccc3nc12,0.042
9,COc1cccc2c1C(=O)c1c(O)c3c(c(O)c1C2=O)C[C@@](O)(C(=O)CO)C[C@@H]3O[C@H]1C[C@H](N)[C@H](O)[C@H](C)O1 [DOXORUBICIN],0.022

# These reach a lower IC50. Values come first.
row,IC50 [µM],Compound
1,0.02,Cc1cc(C)c2nc3c(C(=O)NCCCN(C)CCCNC(=O)c4cccc5cc6cc(C)cc(C)c6nc45)cccc3cc2c1
2,0.0059,CN(CCCNC(=O)c1cc(Cl)cc2cc3ccccc3nc12)CCCNC(=O)c1cc(Cl)cc2cc3ccccc3nc12
3,0.018,CN(CCCNC(=O)c1cccc2cc3ccc(Br)cc3nc12)CCCNC(=O)c1cccc2cc3ccc(Br)cc3nc12
4,0.02,COc1ccc2nc3c(C(=O)NCCCN(C)CCCNC(=O)c4cccc5cc6cc(OC)ccc6nc45)cccc3cc2c1
5,0.0014,Cc1ccc(C(=O)NCCCN(C)CCCNC(=O)c2ccc(C)c3cc4cccc(C)c4nc23)c2nc3c(C)cccc3cc12
6,0.0088,Cc1ccc(Cl)c2cc3cccc(C(=O)NCCCN(C)CCCNC(=O)c4cccc5cc6c(Cl)ccc(C)c6nc45)c3nc12
7,0.012,COc1cc(NS(C)(=O)=O)ccc1Nc1c2ccccc2nc2ccccc12 [AMSACRINE]

# Tested on: Jurkat
# Test: Concentration required to inhibit 50% growth of human Jurkat cells
# Type: functional, cell-based
# Settings: not given
# Summary of the method: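 Jurkat leukemia (JLC) cells seeded at 3.75 × 10^3 cells/well and exposed to drug for 4 days; growth measured by sulforhodamine assay. IC50 = drug concentration (nM) reducing cell number to 50% of control cultures. Independent assays in duplicate, coefficients of variation ca. 25%.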
row,Compound,IC50 [µM]
1,CN(CCCNC(=O)c1cccc2cc3cc(Br)ccc3nc12)CCCNC(=O)c1cccc2cc3cc(Br)ccc3nc12,0.226
2,CN(CCCNC(=O)c1cccc2cc3ccc(C(F)(F)F)cc3nc12)CCCNC(=O)c1cccc2cc3ccc(C(F)(F)F)cc3nc12,0.355
3,CC(C)c1cccc2cc3cccc(C(=O)NCCCN(C)CCCNC(=O)c4cccc5cc6cccc(C(C)C)c6nc45)c3nc12,2.08
4,CN(CCCNC(=O)c1cccc2cc3cc(C(C)(C)C)ccc3nc12)CCCNC(=O)c1cccc2cc3cc(C(C)(C)C)ccc3nc12,1.07
5,CN(CCCNC(=O)c1cccc2cc3ccc(N(C)C)cc3nc12)CCCNC(=O)c1cccc2cc3ccc(N(C)C)cc3nc12,0.225
6,CN(CCCNC(=O)c1cccc2cc3cc(-c4ccccc4)ccc3nc12)CCCNC(=O)c1cccc2cc3cc(-c4ccccc4)ccc3nc12,1.02
7,CN(CCCNC(=O)c1cccc2cc3cccc(N(C)C)c3nc12)CCCNC(=O)c1cccc2cc3cccc(N(C)C)c3nc12,0.18
8,CN(CCCNC(=O)c1ccc(Cl)c2cc3ccccc3nc12)CCCNC(=O)c1ccc(Cl)c2cc3ccccc3nc12,0.127

# Second part, the compound after the results:
row,IC50 [µM],Compound
1,0.105,Cc1cc(C)c2nc3c(C(=O)NCCCN(C)CCCNC(=O)c4cccc5cc6cc(C)cc(C)c6nc45)cccc3cc2c1
2,0.046,CN(CCCNC(=O)c1cc(Cl)cc2cc3ccccc3nc12)CCCNC(=O)c1cc(Cl)cc2cc3ccccc3nc12
3,0.058,CN(CCCNC(=O)c1cccc2cc3ccc(Br)cc3nc12)CCCNC(=O)c1cccc2cc3ccc(Br)cc3nc12
4,0.147,COc1ccc2nc3c(C(=O)NCCCN(C)CCCNC(=O)c4cccc5cc6cc(OC)ccc6nc45)cccc3cc2c1
5,0.0039,Cc1ccc(C(=O)NCCCN(C)CCCNC(=O)c2ccc(C)c3cc4cccc(C)c4nc23)c2nc3c(C)cccc3cc12
6,0.02,Cc1ccc(Cl)c2cc3cccc(C(=O)NCCCN(C)CCCNC(=O)c4cccc5cc6c(Cl)ccc(C)c6nc45)c3nc12

# Tested on: P388
# Test: Inhibitory activity against Murine […]
# Type: functional, cell-based
# Settings: Mus musculus
# Summary of the method: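 Murine P388 leukemia cells seeded at 4.5 × 10^3 cells/well, cultured 3 days with drug; growth measured by [3H]TdR uptake. IC50 = drug concentration (nM) reducing cell number to 50% of controls. Independent assays in duplicate, CV ca. 25%.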
row,Compound,IC50 [µM]
1,CN(CCCNC(=O)c1cccc2cc3cc(Br)ccc3nc12)CCCNC(=O)c1cccc2cc3cc(Br)ccc3nc12,0.225
2,CN(CCCNC(=O)c1cccc2cc3ccc(C(F)(F)F)cc3nc12)CCCNC(=O)c1cccc2cc3ccc(C(F)(F)F)cc3nc12,9.6
3,CC(C)c1cccc2cc3cccc(C(=O)NCCCN(C)CCCNC(=O)c4cccc5cc6cccc(C(C)C)c6nc45)c3nc12,2.76
4,CN(CCCNC(=O)c1cccc2cc3cc(C(C)(C)C)ccc3nc12)CCCNC(=O)c1cccc2cc3cc(C(C)(C)C)ccc3nc12,1.76
5,CN(CCCNC(=O)c1cccc2cc3ccc(N(C)C)cc3nc12)CCCNC(=O)c1cccc2cc3ccc(N(C)C)cc3nc12,0.76
6,CN(CCCNC(=O)c1cccc2cc3cc(-c4ccccc4)ccc3nc12)CCCNC(=O)c1cccc2cc3cc(-c4ccccc4)ccc3nc12,0.71
7,CN(CCCNC(=O)c1cccc2cc3cccc(N(C)C)c3nc12)CCCNC(=O)c1cccc2cc3cccc(N(C)C)c3nc12,2.13
8,CN(CCCNC(=O)c1ccc(Cl)c2cc3ccccc3nc12)CCCNC(=O)c1ccc(Cl)c2cc3ccccc3nc12,0.4
9,COc1cccc2c1C(=O)c1c(O)c3c(c(O)c1C2=O)C[C@@](O)(C(=O)CO)C[C@@H]3O[C@H]1C[C@H](N)[C@H](O)[C@H](C)O1 [DOXORUBICIN],0.031

# Other lines, results leading:
row,IC50 [µM],Compound
1,0.21,Cc1cc(C)c2nc3c(C(=O)NCCCN(C)CCCNC(=O)c4cccc5cc6cc(C)cc(C)c6nc45)cccc3cc2c1
2,0.113,CN(CCCNC(=O)c1cc(Cl)cc2cc3ccccc3nc12)CCCNC(=O)c1cc(Cl)cc2cc3ccccc3nc12
3,0.049,CN(CCCNC(=O)c1cccc2cc3ccc(Br)cc3nc12)CCCNC(=O)c1cccc2cc3ccc(Br)cc3nc12
4,0.132,COc1ccc2nc3c(C(=O)NCCCN(C)CCCNC(=O)c4cccc5cc6cc(OC)ccc6nc45)cccc3cc2c1
5,0.021,Cc1ccc(C(=O)NCCCN(C)CCCNC(=O)c2ccc(C)c3cc4cccc(C)c4nc23)c2nc3c(C)cccc3cc12
6,0.041,Cc1ccc(Cl)c2cc3cccc(C(=O)NCCCN(C)CCCNC(=O)c4cccc5cc6c(Cl)ccc(C)c6nc45)c3nc12

# Tested on: Jurkat
# Test: Ratio of inhibitory activity against amsacrine resistant jurkat cells to inhibitory activity against wild type human jurkat cells
# Type: functional
# Settings: not given
# Summary of the method: as §1
row,Compound,Ratio
1,Cc1cc(C)c2nc3c(C(=O)NCCCN(C)CCCNC(=O)c4cccc5cc6cc(C)cc(C)c6nc45)cccc3cc2c1,0.5
2,CN(CCCNC(=O)c1cc(Cl)cc2cc3ccccc3nc12)CCCNC(=O)c1cc(Cl)cc2cc3ccccc3nc12,0.7
3,CN(CCCNC(=O)c1cccc2cc3cc(Br)ccc3nc12)CCCNC(=O)c1cccc2cc3cc(Br)ccc3nc12,0.7
4,CN(CCCNC(=O)c1cccc2cc3ccc(Br)cc3nc12)CCCNC(=O)c1cccc2cc3ccc(Br)cc3nc12,0.6
5,CN(CCCNC(=O)c1cccc2cc3ccc(C(F)(F)F)cc3nc12)CCCNC(=O)c1cccc2cc3ccc(C(F)(F)F)cc3nc12,0.6
6,CC(C)c1cccc2cc3cccc(C(=O)NCCCN(C)CCCNC(=O)c4cccc5cc6cccc(C(C)C)c6nc45)c3nc12,0.9
7,CN(CCCNC(=O)c1cccc2cc3cc(C(C)(C)C)ccc3nc12)CCCNC(=O)c1cccc2cc3cc(C(C)(C)C)ccc3nc12,1.1
8,CN(CCCNC(=O)c1cccc2cc3ccc(N(C)C)cc3nc12)CCCNC(=O)c1cccc2cc3ccc(N(C)C)cc3nc12,0.3
9,CN(CCCNC(=O)c1cccc2cc3cc(-c4ccccc4)ccc3nc12)CCCNC(=O)c1cccc2cc3cc(-c4ccccc4)ccc3nc12,1
10,COc1ccc2nc3c(C(=O)NCCCN(C)CCCNC(=O)c4cccc5cc6cc(OC)ccc6nc45)cccc3cc2c1,0.7
11,CN(CCCNC(=O)c1cccc2cc3cccc(N(C)C)c3nc12)CCCNC(=O)c1cccc2cc3cccc(N(C)C)c3nc12,0.7
12,Cc1ccc(C(=O)NCCCN(C)CCCNC(=O)c2ccc(C)c3cc4cccc(C)c4nc23)c2nc3c(C)cccc3cc12,0.3
13,CN(CCCNC(=O)c1ccc(Cl)c2cc3ccccc3nc12)CCCNC(=O)c1ccc(Cl)c2cc3ccccc3nc12,0.6
14,Cc1ccc(Cl)c2cc3cccc(C(=O)NCCCN(C)CCCNC(=O)c4cccc5cc6c(Cl)ccc(C)c6nc45)c3nc12,0.5
15,COc1cc(NS(C)(=O)=O)ccc1Nc1c2ccccc2nc2ccccc12 [AMSACRINE],85
16,COc1cccc2c1C(=O)c1c(O)c3c(c(O)c1C2=O)C[C@@](O)(C(=O)CO)C[C@@H]3O[C@H]1C[C@H](N)[C@H](O)[C@H](C)O1 [DOXORUBICIN],4.4
